Measured values pooled from the literature.
Protocols differ between the studies behind these lines.
Target: cAMP-dependent protein kinase catalytic subunit alpha (PRKACA, Homo sapiens, UniProt P17612)

SMILES	read-out	technique	tested at	remaining binding [%]
CNC(=O)c1ccc(Nc2ncc(C(F)(F)F)c(NCc3nccnc3N(C)S(C)(=O)=O)n2)cc1	cell-free assay	competition with immobilised ligand	0.1 µM	100
C[C@@H]1CN(c2ccc3ncc(-c4ccc5[nH]nc(C6CC6)c5c4)n3n2)C[C@H](C)O1	binding	competition with immobilised ligand	0.5 µM	100
CC(C)(C)c1ccc(-c2nc(CBr)nn2-c2cccc(O)c2)cc1	cell-free assay	competition with immobilised ligand	10 µM	86
O=C(c1ccc(Nc2nccc(-c3cc4ccccc4s3)n2)cc1)N1CCC(N2CCCC2)CC1	binding	competition with immobilised ligand	1 µM	100
Cc1c(C(=O)O)cc(-c2ccc(C3CCNCC3)cc2)c2ccc(-c3ccc(C(F)(F)F)cc3)cc12	cell-free assay	competition with immobilised ligand	1 µM	100
CN(C)c1nccc(-c2cnc3ncccn23)n1	binding		1 µM	83
COc1cnc(Nc2cccc(S(N)(=O)=O)c2)nc1N1CCN(c2ccccc2)C(=O)C1	binding	competition with immobilised ligand	1 µM	100
CN(C)c1ncc(F)c(-c2cnn3ncccc23)n1	binding		1 µM	86
CS(=O)(=O)N1CCCC(NC(=O)[C@H](CCC2CCCCC2)NC(=O)c2ccc(CNc3ncnc4c3nnn4-c3ccccc3)cc2)C1 (stereo partly drawn)	cell-free assay	competition with immobilised ligand	0.1 µM	100
O=C(NCCCN1CCOCC1)c1ccc(Nc2ncc(Cl)c(-c3ccc(Cl)s3)n2)cc1	binding	competition with immobilised ligand	1 µM	100
COCCOc1nc(-c2ccc(Cl)nc2)nc2c1CN(C(=O)c1ncn3ccccc13)CC2	cell-free assay	competition with immobilised ligand	0.1 µM	82
C[C@H]1CCN(c2nccc(-c3cnn4ncccc34)n2)C1	binding		1 µM	100
Nc1cnc(N2CCc3cc(S(=O)(=O)Nc4c(F)cc(Cl)cc4F)cc(N4CCCC4=O)c32)nc1	cell-free assay	competition with immobilised ligand	1 µM	100
c1cncc(-c2cccc(Nc3nccc(NC4CCCCC4)n3)c2)c1	binding	competition with immobilised ligand	10 µM	50
O=C(NCCCN1CCOCC1)c1ccc(Nc2nccc(-c3cc4ccccc4s3)n2)cc1	binding	competition with immobilised ligand	1 µM	95
C=CC(=O)N1CCC(C(=O)NCC(=O)N2CCN(c3nc(-c4cnc(N)nc4C(F)F)nc(N4CCOCC4)n3)CC2)CC1	binding	competition with immobilised ligand	1 µM	100
O=C(NCC1CCOCC1)c1n[nH]cc1NC(=O)c1c(F)cccc1F	binding	competition with immobilised ligand	1 µM	100
COc1ccc2c(c1)O[C@@H](c1ccc(OC)c(OC)c1)C[C@H]2NC(=O)C1(c2ccc3c(c2)OC(F)(F)O3)CC1	cell-free assay	competition with immobilised ligand	1 µM	100
CCN1CCN(Cc2ccc(C(=O)Nc3ccc(C)c(Oc4ccc5c(c4)CC(=O)N5)c3)cc2C(F)(F)F)CC1	binding	competition with immobilised ligand	1 µM	100
CN(CCCC(F)(F)F)c1nccc(-c2cnn3ncccc23)n1	binding		1 µM	100
C[C@@H](c1ccc(-n2cnc3c(N)ncnc32)cc1)N1CCc2nn(C)c(Cc3ccccc3)c2C1=O	binding	competition with immobilised ligand	0.1 µM	100
